Read-outs that look alike come from different tables or passages of the source.
What was measured:
[1] = tested on: Sindbis virus; experiment: microbe, parasite or virus in culture; assay type: cell-based; conditions: read-out: Antiviral activity EC50 Sindbis virus
[2] = tested on: Vesicular stomatitis virus; experiment: microbe, parasite or virus in culture; assay type: cell-based; conditions: read-out: EC50 Vesicular stomatitis virus
[3] = tested on: Influenza B; experiment: Anti-influenza virus activity, influenza B in MDCK cells; assay type: cell-based, influenza B virus B/Hong Kong/5/72
[4] = tested on: MDCK cells; conditions: for Cytotoxicity Minimum cytotoxic concentration: microscopically detectable alteration of normal cell morphology; for CC50: read-out: Cytotoxicity CC50, MTS assay
[5] = tested on: Vaccinia virus; experiment: microbe, parasite or virus in culture; assay type: cell-based; conditions: read-out: EC50 Vaccinia virus
[6] = tested on: Human embryonic lung cell cultures; experiment: Cytotoxicity; assay type: cell-based
Procedure, shortened: (§1)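 Cell cultures incubated with varying concentrations of test compound, then examined by microscopy. MCC is the lowest concentration that causes a microscopically detectable alteration of normal cell morphology. HEL, Vero and HeLa lines were monitored regularly for mycoplasma and found free of it.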

[7] = tested on: Coxsackie virus B4; experiment: microbe, parasite or virus in culture; assay type: cell-based; conditions: read-out: Antiviral activity EC50 Coxsackie virus B4
[8] = tested on: Reovirus-1; experiment: organism not typed; assay type: cell-based; conditions: read-out: Antiviral activity EC50 Reovirus-1
[9] = tested on: Herpes simplex virus-1 (KOS); experiment: microbe, parasite or virus in culture; assay type: cell-based, herpes simplex virus type 1; conditions: read-out: EC50 Herpes simplex virus-1 (KOS)
[10] = tested on: Crandell-Rees feline kidney cells; experiment: Cytotoxicity; assay type: cell-based
[11] = tested on: Vero cell cultures; experiment: Cytotoxicity; assay type: cell-based
Procedure, shortened: as §1

[12] = tested on: Vesicular stomatitis virus; assay type: cell-based; conditions: read-out: Antiviral activity EC50 Vesicular stomatitis virus
[13] = tested on: Feline corona virus; experiment: Antiviral CPE assay, feline corona virus in CRFK cells; assay type: cell-based, feline coronavirus (FIPV); conditions: read-out: EC50 Feline corona virus; CRFK cell culture
[14] = tested on: Influenza A H3N2 subtype; experiment: Anti-influenza virus activity, influenza A H3N2 in MDCK cells; assay type: cell-based, influenza A virus A/Hong Kong/7/87 (H3N2); conditions: read-out: Antiviral EC50 Influenza A H3N2 subtype MTS
[15] = tested on: Punta Toro virus; experiment: microbe, parasite or virus in culture; assay type: cell-based; conditions: read-out: Antiviral activity EC50 Punta Toro virus
[16] = tested on: Herpes simplex virus-1TK-KOS ACV^r; experiment: microbe, parasite or virus in culture; assay type: cell-based, herpes simplex virus type 1; conditions: read-out: EC50 Herpes simplex virus-1TK-KOS ACV^r
[17] = tested on: Para-influenza-3 virus; experiment: organism not typed; assay type: cell-based, parainfluenza-3 virus; conditions: read-out: Antiviral activity EC50 Para-influenza-3 virus
[18] = tested on: Coxsackie virus B4; experiment: microbe, parasite or virus in culture; assay type: cell-based; conditions: read-out: Antiviral activity EC50 Coxsackie virus B4; remark: listed apart in the source
[19] = tested on: Herpes simplex virus-2 (G); experiment: microbe, parasite or virus in culture; assay type: cell-based, herpes simplex virus type 2; conditions: read-out: EC50 Herpes simplex virus-2 (G)
[20] = tested on: Feline herpes virus; experiment: Antiviral CPE assay, feline herpes virus in CRFK cells; assay type: cell-based; conditions: read-out: EC50 Feline herpes virus
[21] = tested on: HeLa cell cultures; experiment: Cytotoxicity; assay type: cell-based
Procedure, shortened: as §1

[22] = tested on: Influenza A H1N1 subtype; experiment: Anti-influenza virus activity, influenza A H1N1 in MDCK cells; assay type: cell-based, influenza A virus A/Puerto Rico/8/34 (H1N1); conditions: for EC50: read-out: Antiviral EC50 Influenza A H1N1 subtype MTS, MDCK cells, MTS; for anti-influenza activity (in words): H1N1, H3N2 and influenza B, below the non-toxic concentration of 100 µM
[23] = tested on: Cytomegalovirus AD-169 strain; assay type: cell-based, human cytomegalovirus; conditions: both strains of HCMV (AD-169 and Davis)
[24] = tested on: Cytomegalovirus Davis strain; experiment: microbe, parasite or virus in culture; assay type: cell-based; conditions: Human betaherpesvirus 5, HEL, read-out: EC50 Cytomegalovirus Davis strain
[25] = in vitro; conditions: dog
[26] = read-out: Antiviral EC50 Influenza B MTS, MDCK cells, MTS

## 1-({[4-(dimethylamino)phenyl]methylidene}amino)-3-{[(3Z)-2-oxo-2,3-dihydro-1H-indol-3-ylidene]amino}thiourea [4c]
[1]; Vero cell cultures
  EC50: > 100 µM
[2]
  EC50: > 100 µM
[3]; [26]
  EC50: > 100 µM
[4]
  Cytotoxicity Minimum cytotoxic concentration: >100
  CC50: > 100 µM
[5]
  EC50: > 100 µM
[6]
  Minimum cytotoxic concentration: ≥100 µM
[7]; HeLa cell cultures
  EC50: > 100 µM
[8]; Vero cell cultures
  EC50: > 100 µM
[9]; HEL cell culture
  EC50: > 100 µM
[10]
  Minimum cytotoxic concentration: >100 µM
[11]
  Minimum cytotoxic concentration: >100 µM
[12]
  EC50: > 100 µM
[13]
  EC50: > 100 µM
[14]
  EC50: > 100 µM
[15]; Vero cell cultures
  EC50: > 100 µM
[16]; HEL cell culture
  EC50: > 100 µM
[17]
  EC50: > 100 µM
[18]; Vero cell cultures
  EC50: > 100 µM
[19]; HEL cell culture
  EC50: > 100 µM
[20]; CRFK cell culture
  EC50: > 100 µM
[21]
  Minimum cytotoxic concentration: >100 µM
[22]
  EC50: > 100 µM

## 1-{[(3,4-Dimethoxyphenyl)methylidene]amino}-3-{[(3Z)-2-oxo-2,3-dihydro-1H-indol-3-ylidene]amino}thiourea [4f]
[1]; Vero cell cultures
  EC50: > 20 µM
[2]
  EC50: > 20 µM
[3]; [26]
  EC50: 37 ± 8.75 µM
[4]
  Cytotoxicity Minimum cytotoxic concentration: >100
  CC50: > 100 µM
[5]
  EC50: > 20 µM
[6]
  Minimum cytotoxic concentration: 100 µM
[7]; HeLa cell cultures
  EC50: > 100 µM
[8]; Vero cell cultures
  EC50: > 20 µM
[9]; HEL cell culture
  EC50: > 20 µM
[10]
  Minimum cytotoxic concentration: 100 µM
[11]
  Minimum cytotoxic concentration: ≥20 µM
[12]
  EC50: > 100 µM
[13]
  EC50: > 100 µM
[14]
  EC50: 27 ± 7.3 µM
[15]; Vero cell cultures
  EC50: > 20 µM
[16]; HEL cell culture
  EC50: > 20 µM
[17]
  EC50: > 20 µM
[18]; Vero cell cultures
  EC50: > 20 µM
[19]; HEL cell culture
  EC50: > 20 µM
[20]; CRFK cell culture
  EC50: > 100 µM
[21]
  Minimum cytotoxic concentration: >100 µM
[22]
  anti-influenza activity (in words): some activity
  EC50: 37 ± 25 µM

## 1-{[(4-Chlorophenyl)methylidene]amino}-3-{[(3Z)-2-oxo-2,3-dihydro-1H-indol-3-ylidene]amino}thiourea [4e]
[1]; Vero cell cultures
  EC50: > 100 µM
[2]
  EC50: > 100 µM
[3]; [26]
  EC50: > 100 µM
[4]
  Cytotoxicity Minimum cytotoxic concentration: >100
  CC50: > 100 µM
[5]
  EC50: > 100 µM
[6]
  Minimum cytotoxic concentration: 100 µM
[7]; HeLa cell cultures
  EC50: > 100 µM
[8]; Vero cell cultures
  EC50: > 100 µM
[9]; HEL cell culture
  EC50: > 100 µM
[10]
  Minimum cytotoxic concentration: >100 µM
[11]
  Minimum cytotoxic concentration: >100 µM
[12]
  EC50: > 100 µM
[13]
  EC50: > 100 µM
[14]
  EC50: > 100 µM
[15]; Vero cell cultures
  EC50: > 100 µM
[16]; HEL cell culture
  EC50: > 100 µM
[17]
  EC50: > 100 µM
[18]; Vero cell cultures
  EC50: > 100 µM
[19]; HEL cell culture
  EC50: > 100 µM
[20]; CRFK cell culture
  EC50: > 100 µM
[21]
  Minimum cytotoxic concentration: >100 µM
[22]
  EC50: > 100 µM

## 1-{[(4-Nitrophenyl)methylidene]amino}-3-{[(3Z)-2-oxo-2,3-dihydro-1H-indol-3-ylidene]amino}thiourea [4d]
[1]; Vero cell cultures
  EC50: > 20 µM
[2]
  EC50: > 100 µM
[3]; [26]
  EC50: > 100 µM
[4]
  Cytotoxicity Minimum cytotoxic concentration: >100
  CC50: > 100 µM
[5]
  EC50: > 100 µM
[6]
  Minimum cytotoxic concentration: 100 µM
[7]; HeLa cell cultures
  EC50: > 100 µM
[8]; Vero cell cultures
  EC50: > 20 µM
[9]; HEL cell culture
  EC50: > 100 µM
[10]
  Minimum cytotoxic concentration: >100 µM
[11]
  Minimum cytotoxic concentration: 100 µM
[12]
  EC50: > 100 µM
[13]
  EC50: > 100 µM
[14]
  EC50: > 100 µM
[15]; Vero cell cultures
  EC50: > 20 µM
[16]; HEL cell culture
  EC50: > 100 µM
[17]
  EC50: > 20 µM
[18]; Vero cell cultures
  EC50: > 20 µM
[19]; HEL cell culture
  EC50: > 100 µM
[20]; CRFK cell culture
  EC50: > 100 µM
[21]
  Minimum cytotoxic concentration: >100 µM
[22]
  EC50: > 100 µM

## 3-[(1H-indol-3-ylmethylidene)amino]-1-{[(3Z)-2-oxo-2,3-dihydro-1H-indol-3-ylidene]amino}thiourea [4a]
[1]; Vero cell cultures
  EC50: > 20 µM
[2]
  EC50: > 20 µM
[3]; [26]
  EC50: > 4 µM
[23]
  antiviral activity against HCMV (in words): moderate activity
[4]
  Cytotoxicity Minimum cytotoxic concentration: 20
  CC50: 51 µM
[5]
  EC50: > 20 µM
[6]
  Minimum cytotoxic concentration: 60 µM
[7]; HeLa cell cultures
  EC50: > 20 µM
[8]; Vero cell cultures
  EC50: > 20 µM
[9]; HEL cell culture
  EC50: > 20 µM
[10]
  Minimum cytotoxic concentration: 86 µM
[11]
  Minimum cytotoxic concentration: 100 µM
[12]
  EC50: > 20 µM
[13]
  EC50: > 20 µM
[14]
  EC50: > 4 µM
[15]; Vero cell cultures
  EC50: > 20 µM
[16]; HEL cell culture
  EC50: > 20 µM
[17]
  EC50: > 20 µM
[18]; Vero cell cultures
  EC50: > 20 µM
[19]; HEL cell culture
  EC50: > 20 µM
[20]; CRFK cell culture
  EC50: > 20 µM
[21]
  Minimum cytotoxic concentration: ≥20 µM
[22]
  EC50: > 4 µM

## O=C(N/N=C1\C(=O)Nc2ccc([N+](=O)[O-])cc21)N/N=C1\C(=O)Nc2ccc([N+](=O)[O-])cc21 [6d, 1,3-Bis({[(3Z)-5-nitro-2-oxo-2,3-dihydro-1H-indol-3-ylidene]amino})urea]
[1]; Sindbis virus, Vero
  EC50: > 100 µM
[2]; Vesicular stomatitis virus, HEL
  EC50: > 100 µM
[24]
  EC50: > 100 µM
[3]; Influenza B virus, MDCK, read-out: Antiviral EC50 Influenza B MTS
  EC50: 38 ± 1.3 µM
[3]; Influenza B virus, MDCK, read-out: Antiviral EC50 Influenza B Visual CPE score
  EC50: 47 ± 2.5 µM
[4]
  Cytotoxicity Minimum cytotoxic concentration: >100
[5]; Orthopoxvirus vaccinia, HEL
  EC50: > 100 µM
[6]
  Minimum cytotoxic concentration: ≥100 µM
[7]; Enterovirus B, B4, HeLa
  EC50: > 100 µM
[8]; Vero
  EC50: > 100 µM
[9]; Human alphaherpesvirus 1, HEL
  EC50: > 100 µM
[10]
  Minimum cytotoxic concentration: >100 µM
[11]
  Minimum cytotoxic concentration: >100 µM
[15]; Punta Toro virus, Vero
  EC50: > 100 µM
[16]; Human alphaherpesvirus 1, HEL
  EC50: > 100 µM
[17]; Vero
  EC50: > 100 µM
[18]; Enterovirus B, B4, Vero
  EC50: > 100 µM
[19]; Human alphaherpesvirus 2, HEL
  EC50: > 100 µM
[25]
  CC50: > 100 µM
[20]; CRFK
  EC50: > 100 µM
[21]
  Minimum cytotoxic concentration: >100 µM
[22]
  anti-influenza activity (in words): some activity

Reference: paper PMC7080202 (Medicinal Chemistry Research, 2013)
